# UHRF1 MBD2 ctr = UHRF1 methylated DNA binding inhibitors, primary screen, counter-screen for MBD2 inhibitor project, biochemical, TR-FRET, human UHRF1, single concentration. E3 ubiquitin-protein ligase UHRF1 (Homo sapiens), Q96T88. UHRF1 binding to methylated oligo. inhibition, % at 4.4 µM. 0.75% of 370,000 active; in the data active means inhibition above about 21%;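 further: UHRF1 SRA domain binding a hemimethylated CpG hairpin DNA probe; 0% = median of test compound wells and 100% = reference inhibitor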
# Target sequence (Q96T88 whole entry, looked up, the tested form may be a part): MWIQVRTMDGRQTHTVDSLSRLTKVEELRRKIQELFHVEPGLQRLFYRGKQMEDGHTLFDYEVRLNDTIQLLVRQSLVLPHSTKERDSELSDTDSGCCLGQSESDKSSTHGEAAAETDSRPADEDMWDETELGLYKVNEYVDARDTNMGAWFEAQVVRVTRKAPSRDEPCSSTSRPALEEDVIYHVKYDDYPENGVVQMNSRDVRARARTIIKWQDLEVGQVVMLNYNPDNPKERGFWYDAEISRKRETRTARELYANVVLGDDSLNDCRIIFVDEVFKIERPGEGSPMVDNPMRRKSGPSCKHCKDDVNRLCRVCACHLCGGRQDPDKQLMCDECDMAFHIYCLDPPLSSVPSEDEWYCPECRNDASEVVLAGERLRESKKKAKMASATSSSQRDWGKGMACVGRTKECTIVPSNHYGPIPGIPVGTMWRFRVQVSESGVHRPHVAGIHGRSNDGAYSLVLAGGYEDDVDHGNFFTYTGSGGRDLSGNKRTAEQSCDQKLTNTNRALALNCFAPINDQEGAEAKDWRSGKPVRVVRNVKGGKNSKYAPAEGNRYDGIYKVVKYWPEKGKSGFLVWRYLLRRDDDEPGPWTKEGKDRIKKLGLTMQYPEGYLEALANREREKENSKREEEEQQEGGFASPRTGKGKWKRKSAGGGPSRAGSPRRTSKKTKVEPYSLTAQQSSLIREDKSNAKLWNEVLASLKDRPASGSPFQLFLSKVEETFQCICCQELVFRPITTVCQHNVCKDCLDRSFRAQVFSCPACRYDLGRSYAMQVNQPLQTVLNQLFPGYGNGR
# LEDGF integ inh = blockers of LEDGF/p75-dependent integrase strand transfer – biochemical, TR-FRET, high throughput, primary screen; HIV-1 integrase (with human LEDGF/p75); TR-FRET IN-LEDGF/p75 DNA integration, Eu/Cy5; inhibition, % at 3.7 µM; 0.64% of 370,000 active; AID 743269, 2014;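 active means inhibition above the screen-wide mean plus 3 SD, cut at about 13% in these data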;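 further: signal is the Cy5 over europium emission ratio at 671 and 618 nm; 0% = plate median of compound wells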
# MBD2 inh = inhibitors of MBD2 binding to methylated DNA, primary screen, biochemical, TR-FRET, DNA-binding domain, human; 0.31% of 370,000 active; inhibition, % at 4.4 µM; Methyl-CpG-binding domain protein 2 (Homo sapiens), Q9UBB5; MBD2 binding to methylated oligonucleotide; AID 686964, 2013; in the data active means inhibition above about 13%
# TDP2 absorb = human TDP2 enzyme inhibitors, primary screen, biochemical, epi absorbance, recombinant enzyme | Tyrosyl-DNA phosphodiesterase 2 (Homo sapiens), O95551 | T5PNP hydrolysis, p-nitrophenol absorbance 415 nm | inhibition, % at 12.8 µM | 0.34% of 370,000 active;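 active means inhibition above the mean of all tested compounds plus 3 SD, set per campaign, cut at about 25% in these data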;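 further: 0% = DMSO with enzyme and 100% = buffer with substrate but no TDP2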
#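 Assay system: Recombinant human TDP2 | Quantity: 120 nM TDP2 per well | Incubation: 2 h at 37 °C | Signal: Epi absorbance | Evaluation: Percent inhibition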
# * = called active by the depositor. Most compounds without a hit are left out; they make up all but 1.6% or so of the library.
SMILES,UHRF1 MBD2 ctr,LEDGF integ inh,MBD2 inh,TDP2 absorb
C1CSC2(N1)C1CC3CC2CC(C1)C31NCCS1 (stereo not given),4,-1,7,8
Cc1ccc(C(=O)NC2CCS(=O)(=O)C2)cc1S(=O)(=O)N1CCCCC1 (stereo not given),25*,1,-3,-2
COc1ccc(CN(C(=O)c2cc(=O)c3ccccc3o2)C2CCS(=O)(=O)C2)cc1OC (stereo not given),22*,2,9,-6
CCCCCCCCN1C(=O)[C@H](CC(=O)NCc2ccc(C)o2)C[C@@]2(C(=O)OC)CC(C)(C)CC=C12,0,5,-4,1
COc1ccc(C=C(C#N)C(=O)c2ccccc2)cc1,2,1,3,-4
CN(c1cccc(NC(=O)c2ccc(C(C)(C)C)cc2)c1)S(C)(=O)=O,23*,2,3,-3
C=CCCC(=O)N1C[C@H]2CON(C)[C@H]2C[C@H]1c1ccccc1Br,1,-1,2,2
Cc1cc(O)c(Sc2ncn[nH]2)cc1NS(=O)(=O)c1ccc(Cl)cc1,0,6,-5,0
CN(C(=O)/C=C/c1ccc2c(c1)OCO2)c1ccccc1,15,-5,7,-8
Cc1cc(C)n2ncc(C(=O)Nc3ccc4c(c3)CCC4)c2n1,-2,1,2,13
N#CCC(=O)Nc1ccc(C(=O)Nc2cccc(S(=O)(=O)N3CCCC3)c2)cc1,69*,1,2,2
C[C@@H]1COC(=O)[C@@H](Cc2ccc(F)cc2)C/C=C\C[C@@H](CC(=O)N[C@H](CO)Cc2ccccc2)C(=O)N1,0,-2,-5,11
N#C/C(=C\c1c(N2CCCCCC2)nc2ccccn2c1=O)C(=O)NC1CCS(=O)(=O)C1 (stereo not given),24*,2,12,8
CNC(=O)CSc1nnc(-c2cc(C)cc(C)c2)o1,67*,0,-7,3
O=S(=O)(c1ccccc1C(F)(F)F)N1CCN(CC(O)COc2ccccc2F)CC1 (stereo not given),3,1,6,7
CC(C)c1ccc(NC2=NCC(=O)N2Cc2cccs2)cc1,-2,-5,-2,-3
C#CCN(C[C@@H]1[C@@H](OC(=O)NCc2ccccc2)[C@@H](OC(=O)NCc2ccccc2)CN(C(=O)OC(C)C)N1C(=O)OC(C)C)S(=O)(=O)c1ccc(C)cc1,23*,-2,9,7
CCOc1ccc(NC(=O)CS(=O)(=O)c2cn(C)c3ccccc23)cc1,2,5,6,-3
Cc1sc2nc(COC(=O)c3c(F)cccc3F)[nH]c(=O)c2c1C,38*,-1,4,-6
CCNC(=S)NNC(=O)c1csc2c1CCC(C)C2 (stereo not given),-1,1,-3,7
CC(C)(C)c1cc(C(=O)N/N=C/c2ccc(-c3ccccc3[N+](=O)[O-])o2)n[nH]1,-10,-1,-2,14
COC1=C(Br)C(=O)c2nc(C)ccc2C1=O,39*,65*,6,25*
Cc1[nH][nH]c(=O)c1N=Nc1ccccc1Cl,-15,0,-15,-1
FC(F)(F)c1nnc2ccc(NCn3nnc4ccccc43)nn12,8,-1,-1,2
N/C(=N\OC(=O)COc1ccc2ccccc2c1Br)c1cccnc1,1,-6,-1,5
SMILES,UHRF1 MBD2 ctr,LEDGF integ inh,MBD2 inh,TDP2 absorb
Cc1nc2ccccc2n1CCc1nc2c3ccccc3nc(=S)n2[nH]1,22*,-3,-1,-1
O=C(COC(=O)/C=C/C(=O)N1CCN(c2ccccc2)CC1)NCc1ccc(F)cc1,64*,-4,-2,-6
CC1CCN(S(=O)(=O)c2ccc3c(c2)c(=O)c(C(=O)N2CCCCC2)cn3C)CC1,73*,-3,-2,-6
O=C(Nc1ccc(OC(=O)c2cccs2)cc1)c1ccco1,24*,1,10,10
C=CCN(c1ccc(C(=O)NCCN2CCOCC2)cc1)S(C)(=O)=O,29*,3,-2,4
O=C(Cc1ccc(Cl)cc1Cl)NCc1cccnc1,21*,-2,1,-3
C[C@@H]1CN([C@H](C)CO)S(=O)(=O)c2ccc(Br)cc2O[C@H]1CN(C)C(=O)Nc1ccccc1,21*,-2,3,-3
COc1ccc2cc3c(N)nn(C(=O)c4ccccc4Cl)c3nc2c1,-1,8,0,-23
COc1ccccc1OCC(=O)NCCSCc1ccccc1Cl,25*,2,5,-2
C/C(=N\NC(=O)c1ccccc1O)c1cccc(NC(=O)c2ccccc2)c1,-3,-2,-2,1
COc1cc(C2CC(=O)NC3=C2C(=O)CC(C)(C)C3)ccc1O (stereo not given),1,-2,-6,6
O=C(CC1C(=O)NCCN1C(=O)Nc1ccccc1)Nc1cccc(Cl)c1 (stereo not given),33*,-2,5,-8
CC(=O)Nc1ccc(NC2=C/C(=N/S(=O)(=O)c3cccs3)c3ccccc3C2=O)cc1,3,50*,-6,77*
O=C(O)CCCCCN=Cc1c(O)c2ccccc2oc1=O,23*,-3,-3,0
Cc1cccc2c(N)c3c(nc12)CCCC3 (tested in a mixture with another compound),4,0,-3,5
COc1ccc(NC(=O)c2sc(NC(=O)COc3ccccc3)nc2C)cc1,-2,1,-5,0
c1ccc2c(C(c3nnnn3-c3ccc4c(c3)OCCO4)N3CCOCC3)ccnc2c1 (stereo not given),22*,1,6,4
CCCCCCCC(=O)Nc1cc(C(=O)NCCC)ccc1N1CCC2(CC1)CC(c1ccccc1)=NO2,21*,6,12,1
Cc1cc(C(=O)OCC(=O)N2CCC(C)CC2)c2ccccc2n1,2,35*,-2,-4
O=C(Nc1ccncc1)c1cc(-c2ccc(Cl)cc2)nc2ccccc12,2,-5,4,-16
Cc1cccc(C)c1NC(=O)C1CC(=O)N(C(C)C)C1 (stereo not given),0,-7,-2,1
COc1cccc(C(=O)OC(C)C(=O)NCC2CCCCC2)c1 (stereo not given),4,3,8,-2
COc1c(F)c(F)c(C(=O)O)c(Nc2cc(C)cc(C)c2)c1F,3,-7,0,-1
CCN(c1ccccc1)c1nc(=O)c2cccnc2s1,-2,1,2,1
Cc1ccc(O)c(NC(=O)CSc2n[nH]c(C)c2[N+](=O)[O-])c1,33*,0,2,-1
COc1ccc(-c2nnc(SCC(=O)NN=C(C)c3cccc4ccccc34)n2-c2ccc(C)cc2)cc1,-2,1,-4,5

# Source: PubChem
